Reference: ChEMBL document CHEMBL4014276, “Diphenylurea derivatives for combating methicillin- and vancomycin-resistant Staphylococcus aureus” (Eur J Med Chem, 2017)
≈ marks a conversion by molar mass, not a printed value. Calls of active or inactive are those of the source. The calls are words filed in the database; no cut-off is given here.

What follows are compounds tested on Staphylococcus aureus (assay: Antibacterial activity against methicillin-resistant Staphylococcus aureus USA300 NRS384 clinical isolate preincubated followed by bacterial subculturing for 2 weeks). Conditions: not given.
Format: functional

| SMILES | Activity |
| --- | --- |
| C/C(=N\NC(=N)N)c1ccc(NC(=O)Nc2ccc(OCC(C)C)cc2)cc1 | Active |
| CCCOc1ccc(NC(=O)Nc2ccc(/C(C)=N/NC(=N)N)cc2)cc1 | Active |
| CCCCCCCOc1ccc(NC(=O)Nc2ccc(/C(C)=N/NC(=N)N)cc2)cc1 | Active |

The compounds below were run on Staphylococcus aureus (assay: Antibacterial activity against methicillin-resistant Staphylococcus aureus USA400 NRS123 clinical isolate after 20 hrs by broth microdilution method). Conditions: USA400 NRS123, 20 h.
Format: functional
Method in brief: (§1)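 CLSI broth microdilution in cation-adjusted Mueller Hinton broth; compounds serially diluted, triplicate samples; 37 °C, 20 h. MIC read visually as lowest concentration with no visible growth; mean of triplicate determinations reported.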

| SMILES | MIC [µg/mL] |
| --- | --- |
| C/C(=N\NC(=N)N)c1ccc(NC(=O)Nc2ccc(OCC(C)C)cc2)cc1 | 8 (≈ 20.9 µM) |
| CCCOc1ccc(NC(=O)Nc2ccc(/C(C)=N/NC(=N)N)cc2)cc1 | 4 (≈ 10.9 µM) |
| CCCCCCCOc1ccc(NC(=O)Nc2ccc(/C(C)=N/NC(=N)N)cc2)cc1 | 16 (≈ 37.7 µM) |

Each compound was assayed on Staphylococcus aureus (assay: Antibacterial activity against methicillin-resistant Staphylococcus aureus USA300 NRS384 clinical isolate after 20 hrs by broth microdilution method). Conditions: USA300 NRS384, 20 h.
Format: functional
Method in brief: as §1

| SMILES | MIC [µg/mL] |
| --- | --- |
| C/C(=N\NC(=N)N)c1ccc(NC(=O)Nc2ccc(OCC(C)C)cc2)cc1 | 4 (≈ 10.5 µM) |
| CCCOc1ccc(NC(=O)Nc2ccc(/C(C)=N/NC(=N)N)cc2)cc1 | 8 (≈ 21.7 µM) |
| CCCCCCCOc1ccc(NC(=O)Nc2ccc(/C(C)=N/NC(=N)N)cc2)cc1 | 16 (≈ 37.7 µM) |

The compounds below were run on Staphylococcus aureus (assay: Bactericidal activity against vancomycin-resistant Staphylococcus aureus VRSA4 after 18 hrs by broth microdilution method). Conditions: VRSA4, 18 h.
Format: functional
Method in brief: (§2)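 From MIC wells without visible growth, 5 uL spotted onto Tryptic soy agar, incubated 37 °C for at least 18 h; MBC taken as lowest concentration giving 99.9% growth inhibition.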

| SMILES | MBC [µg/mL] |
| --- | --- |
| C/C(=N\NC(=N)N)c1ccc(NC(=O)Nc2ccc(OCC(C)C)cc2)cc1 | 8 (≈ 20.9 µM) |
| CCCOc1ccc(NC(=O)Nc2ccc(/C(C)=N/NC(=N)N)cc2)cc1 | 8 (≈ 21.7 µM) |
| CCCCCCCOc1ccc(NC(=O)Nc2ccc(/C(C)=N/NC(=N)N)cc2)cc1 | 8 (≈ 18.8 µM) |

Each compound was assayed on Staphylococcus aureus (assay: Bactericidal activity against Staphylococcus aureus RN4220 NRS107 clinical isolate after 18 hrs by broth microdilution method). Conditions: RN4220 NRS107, 18 h.
Format: functional
Method in brief: as §2

| SMILES | MBC [µg/mL] |
| --- | --- |
| C/C(=N\NC(=N)N)c1ccc(NC(=O)Nc2ccc(OCC(C)C)cc2)cc1 | 4 (≈ 10.5 µM) |
| CCCOc1ccc(NC(=O)Nc2ccc(/C(C)=N/NC(=N)N)cc2)cc1 | 8 (≈ 21.7 µM) |
| CCCCCCCOc1ccc(NC(=O)Nc2ccc(/C(C)=N/NC(=N)N)cc2)cc1 | 8 (≈ 18.8 µM) |

Each compound was assayed on Staphylococcus aureus (assay: Bactericidal activity against methicillin-resistant Staphylococcus aureus USA100 NRS382 clinical isolate after 18 hrs by broth microdilution method). Conditions: USA100 NRS382, 18 h.
Format: functional
Method in brief: as §2

| SMILES | MBC [µg/mL] |
| --- | --- |
| C/C(=N\NC(=N)N)c1ccc(NC(=O)Nc2ccc(OCC(C)C)cc2)cc1 | 8 (≈ 20.9 µM) |
| CCCOc1ccc(NC(=O)Nc2ccc(/C(C)=N/NC(=N)N)cc2)cc1 | 8 (≈ 21.7 µM) |
| CCCCCCCOc1ccc(NC(=O)Nc2ccc(/C(C)=N/NC(=N)N)cc2)cc1 | 16 (≈ 37.7 µM) |

These compounds were tested on Staphylococcus aureus (assay: Bactericidal activity against vancomycin-resistant Staphylococcus aureus VRSA10 after 18 hrs by broth microdilution method). Conditions: VRSA10, 18 h.
Format: functional
Method in brief: as §2

| SMILES | MBC [µg/mL] |
| --- | --- |
| C/C(=N\NC(=N)N)c1ccc(NC(=O)Nc2ccc(OCC(C)C)cc2)cc1 | 8 (≈ 20.9 µM) |
| CCCOc1ccc(NC(=O)Nc2ccc(/C(C)=N/NC(=N)N)cc2)cc1 | 16 (≈ 43.4 µM) |
| CCCCCCCOc1ccc(NC(=O)Nc2ccc(/C(C)=N/NC(=N)N)cc2)cc1 | 16 (≈ 37.7 µM) |

The compounds below were run on Staphylococcus aureus (assay: Antibacterial activity against methicillin-resistant Staphylococcus aureus USA200 NRS383 clinical isolate after 20 hrs by broth microdilution method). Conditions: USA200 NRS383, 20 h.
Format: functional
Method in brief: as §1

| SMILES | MIC [µg/mL] |
| --- | --- |
| C/C(=N\NC(=N)N)c1ccc(NC(=O)Nc2ccc(OCC(C)C)cc2)cc1 | 4 (≈ 10.5 µM) |
| CCCOc1ccc(NC(=O)Nc2ccc(/C(C)=N/NC(=N)N)cc2)cc1 | 8 (≈ 21.7 µM) |
| CCCCCCCOc1ccc(NC(=O)Nc2ccc(/C(C)=N/NC(=N)N)cc2)cc1 | 8 (≈ 18.8 µM) |

Each compound was assayed on Staphylococcus aureus (assay: Antibacterial activity against methicillin-resistant Staphylococcus aureus USA100 NRS382 clinical isolate preincubated followed by bacterial subculturing for 2 weeks). Conditions: not given.
Format: functional

| SMILES | Activity |
| --- | --- |
| C/C(=N\NC(=N)N)c1ccc(NC(=O)Nc2ccc(OCC(C)C)cc2)cc1 | Active |
| CCCOc1ccc(NC(=O)Nc2ccc(/C(C)=N/NC(=N)N)cc2)cc1 | Active |
| CCCCCCCOc1ccc(NC(=O)Nc2ccc(/C(C)=N/NC(=N)N)cc2)cc1 | Active |

The compounds below were run on Staphylococcus aureus (assay: Antibacterial activity against vancomycin-resistant Staphylococcus aureus VRSA4 after 20 hrs by broth microdilution method). Conditions: VRSA4, 20 h.
Format: functional
Method in brief: as §1

| SMILES | MIC [µg/mL] |
| --- | --- |
| C/C(=N\NC(=N)N)c1ccc(NC(=O)Nc2ccc(OCC(C)C)cc2)cc1 | 4 (≈ 10.5 µM) |
| CCCOc1ccc(NC(=O)Nc2ccc(/C(C)=N/NC(=N)N)cc2)cc1 | 8 (≈ 21.7 µM) |
| CCCCCCCOc1ccc(NC(=O)Nc2ccc(/C(C)=N/NC(=N)N)cc2)cc1 | 8 (≈ 18.8 µM) |

What follows are compounds tested on Staphylococcus aureus (assay: Antibacterial activity against Staphylococcus aureus RN4220 NRS107 clinical isolate after 20 hrs by broth microdilution method). Conditions: RN4220 NRS107, 20 h.
Format: functional
Method in brief: as §1

| SMILES | MIC [µg/mL] |
| --- | --- |
| C/C(=N\NC(=N)N)c1ccc(NC(=O)Nc2ccc(OCC(C)C)cc2)cc1 | 4 (≈ 10.5 µM) |
| CCCOc1ccc(NC(=O)Nc2ccc(/C(C)=N/NC(=N)N)cc2)cc1 | 8 (≈ 21.7 µM) |
| CCCCCCCOc1ccc(NC(=O)Nc2ccc(/C(C)=N/NC(=N)N)cc2)cc1 | 8 (≈ 18.8 µM) |

The compounds below were run on Staphylococcus aureus (assay: Antibacterial activity against methicillin-resistant Staphylococcus aureus USA100 NRS382 clinical isolate after 20 hrs by broth microdilution method). Conditions: USA100 NRS382, 20 h.
Format: functional
Method in brief: as §1

| SMILES | MIC [µg/mL] |
| --- | --- |
| C/C(=N\NC(=N)N)c1ccc(NC(=O)Nc2ccc(OCC(C)C)cc2)cc1 | 8 (≈ 20.9 µM) |
| CCCOc1ccc(NC(=O)Nc2ccc(/C(C)=N/NC(=N)N)cc2)cc1 | 8 (≈ 21.7 µM) |
| CCCCCCCOc1ccc(NC(=O)Nc2ccc(/C(C)=N/NC(=N)N)cc2)cc1 | 16 (≈ 37.7 µM) |

What follows are compounds tested on Staphylococcus aureus (assay: Bactericidal activity against methicillin-resistant Staphylococcus aureus USA200 NRS383 clinical isolate after 18 hrs by broth microdilution method). Conditions: USA200 NRS383, 18 h.
Format: functional
Method in brief: as §2

| SMILES | MBC [µg/mL] |
| --- | --- |
| C/C(=N\NC(=N)N)c1ccc(NC(=O)Nc2ccc(OCC(C)C)cc2)cc1 | 4 (≈ 10.5 µM) |
| CCCOc1ccc(NC(=O)Nc2ccc(/C(C)=N/NC(=N)N)cc2)cc1 | 16 (≈ 43.4 µM) |
| CCCCCCCOc1ccc(NC(=O)Nc2ccc(/C(C)=N/NC(=N)N)cc2)cc1 | 8 (≈ 18.8 µM) |

What follows are compounds tested on Staphylococcus aureus (assay: Antibacterial activity against methicillin-resistant Staphylococcus aureus USA200 NRS383 clinical isolate preincubated followed by bacterial subculturing for 2 weeks). Conditions: not given.
Format: functional

| SMILES | Activity |
| --- | --- |
| C/C(=N\NC(=N)N)c1ccc(NC(=O)Nc2ccc(OCC(C)C)cc2)cc1 | Active |
| CCCOc1ccc(NC(=O)Nc2ccc(/C(C)=N/NC(=N)N)cc2)cc1 | Active |
| CCCCCCCOc1ccc(NC(=O)Nc2ccc(/C(C)=N/NC(=N)N)cc2)cc1 | Active |

The compounds below were run on Staphylococcus aureus (assay: Bactericidal activity against methicillin-resistant Staphylococcus aureus USA300 NRS384 clinical isolate after 18 hrs by broth microdilution method). Conditions: USA300 NRS384, 18 h.
Format: functional
Method in brief: as §2

| SMILES | MBC [µg/mL] |
| --- | --- |
| C/C(=N\NC(=N)N)c1ccc(NC(=O)Nc2ccc(OCC(C)C)cc2)cc1 | 8 (≈ 20.9 µM) |
| CCCOc1ccc(NC(=O)Nc2ccc(/C(C)=N/NC(=N)N)cc2)cc1 | 16 (≈ 43.4 µM) |
| CCCCCCCOc1ccc(NC(=O)Nc2ccc(/C(C)=N/NC(=N)N)cc2)cc1 | 16 (≈ 37.7 µM) |

These compounds were tested on Staphylococcus aureus (assay: Antibacterial activity against methicillin-resistant Staphylococcus aureus USA400 NRS123 clinical isolate preincubated followed by bacterial subculturing for 2 weeks). Conditions: not given.
Format: functional

| SMILES | Activity |
| --- | --- |
| C/C(=N\NC(=N)N)c1ccc(NC(=O)Nc2ccc(OCC(C)C)cc2)cc1 | Active |
| CCCOc1ccc(NC(=O)Nc2ccc(/C(C)=N/NC(=N)N)cc2)cc1 | Active |
| CCCCCCCOc1ccc(NC(=O)Nc2ccc(/C(C)=N/NC(=N)N)cc2)cc1 | Active |

What follows are compounds tested on Staphylococcus aureus (assay: Bactericidal activity against methicillin-resistant Staphylococcus aureus USA400 NRS123 clinical isolate after 18 hrs by broth microdilution method). Conditions: USA400 NRS123, 18 h.
Format: functional
Method in brief: as §2

| SMILES | MBC [µg/mL] |
| --- | --- |
| C/C(=N\NC(=N)N)c1ccc(NC(=O)Nc2ccc(OCC(C)C)cc2)cc1 | 16 (≈ 41.8 µM) |
| CCCOc1ccc(NC(=O)Nc2ccc(/C(C)=N/NC(=N)N)cc2)cc1 | 16 (≈ 43.4 µM) |
| CCCCCCCOc1ccc(NC(=O)Nc2ccc(/C(C)=N/NC(=N)N)cc2)cc1 | 16 (≈ 37.7 µM) |

These compounds were tested on Staphylococcus aureus (assay: Antibacterial activity against vancomycin-resistant Staphylococcus aureus VRSA10 after 20 hrs by broth microdilution method). Conditions: VRSA10, 20 h.
Format: functional
Method in brief: as §1

| SMILES | MIC [µg/mL] |
| --- | --- |
| C/C(=N\NC(=N)N)c1ccc(NC(=O)Nc2ccc(OCC(C)C)cc2)cc1 | 4 (≈ 10.5 µM) |
| CCCOc1ccc(NC(=O)Nc2ccc(/C(C)=N/NC(=N)N)cc2)cc1 | 8 (≈ 21.7 µM) |
| CCCCCCCOc1ccc(NC(=O)Nc2ccc(/C(C)=N/NC(=N)N)cc2)cc1 | 16 (≈ 37.7 µM) |
